{"source": "ChEMBL document CHEMBL1629627", "about": "“CTX-M expression and selection of ertapenem resistance in Klebsiella pneumoniae and Escherichia coli” (Antimicrob Agents Chemother, 2009)", "format_in_all_cases": "functional, organism-based", "key": {"[1]": {"tested_on": "Escherichia coli", "assay": "Reduction of OmpC expression in Escherichia coli Wi expressing CTX-M2 at 4 times MIC concentration by RT-PCR analysis", "procedure,_shortened": "(§1)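 Ertapenem-decreased-susceptibility mutants of E. coli Wi transformants were selected overnight (18 h, 37°C) on Trypticase soy agar containing ertapenem at fourfold the MIC. omp gene transcripts were quantified by real-time RT-PCR in isolates before and after selection. Calibration curves came from serially diluted cDNA of in vitro-obtained RNA standards for each gene, and copy numbers were compared using the curve slopes.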"}, "[2]": {"tested_on": "Escherichia coli", "assay": "Antibacterial activity against Escherichia coli Wi expressing CTX-M3"}, "[3]": {"tested_on": "Klebsiella pneumoniae", "assay": "Reduction of OmpK35 expression in Klebsiella pneumoniae M expressing CTX-M15 at 4 times MIC concentration by RT-PCR analysis", "procedure,_shortened": "(§2)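 K. pneumoniae M strains, with or without CTX-M, were selected for 18 h at 37°C on Trypticase soy agar with ertapenem at four times the MIC. ompK35 (222-bp amplicon) and ompK36 (202-bp amplicon) transcripts were measured by real-time RT-PCR before and after selection; a 193-bp 16S rRNA amplicon was also amplified. Copy numbers were derived from the slopes of calibration curves made with serially diluted cDNA from in vitro RNA standards.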"}, "[4]": {"tested_on": "Klebsiella pneumoniae", "assay": "Reduction of OmpK36 expression in Klebsiella pneumoniae M expressing CTX-M3 at 4 times MIC concentration by RT-PCR analysis", "procedure,_shortened": "as §2"}, "[5]": {"tested_on": "Klebsiella pneumoniae", "assay": "Antibacterial activity against Klebsiella pneumoniae M expressing CTX-M3"}, "[6]": {"tested_on": "Escherichia coli", "assay": "Reduction of OmpC expression in Escherichia coli Wi expressing CTX-M2 at 4 times MIC concentration by SDS-PAGE analysis"}, "[7]": {"tested_on": "Klebsiella pneumoniae", "assay": "Reduction of OmpK36 expression in Klebsiella pneumoniae M expressing CTX-M2 at 4 times MIC concentration by SDS-PAGE analysis"}, "[8]": {"tested_on": "Klebsiella pneumoniae", "assay": "Reduction of OmpK36 expression in Klebsiella pneumoniae M expressing CTX-M9 at 4 times MIC concentration by SDS-PAGE analysis"}, "[9]": {"tested_on": "Klebsiella pneumoniae", "assay": "Reduction of OmpK36 expression in Klebsiella pneumoniae M expressing CTX-M3 at 4 times MIC concentration by SDS-PAGE analysis"}, "[10]": {"tested_on": "Escherichia coli", "assay": "Reduction of OmpC expression in Escherichia coli Wi expressing CTX-M9 at 4 times MIC concentration by RT-PCR analysis", "procedure,_shortened": "as §1"}, "[11]": {"tested_on": "Escherichia coli", "assay": "Antibacterial activity against Escherichia coli Wi expressing CTX-M15"}, "[12]": {"tested_on": "Escherichia coli", "assay": "Antibacterial activity against Escherichia coli Wi expressing CTX-M9"}, "[13]": {"tested_on": "Klebsiella pneumoniae", "assay": "Reduction of OmpK36 expression in Klebsiella pneumoniae M expressing CTX-M9 at 4 times MIC concentration by RT-PCR analysis", "procedure,_shortened": "as §2"}, "[14]": {"tested_on": "Escherichia coli", "assay": "Reduction of OmpF expression in Escherichia coli Wi expressing CTX-M9 at 4 times MIC concentration by RT-PCR analysis", "procedure,_shortened": "as §1"}, "[15]": {"tested_on": "Klebsiella pneumoniae", "assay": "Antibacterial activity against Klebsiella pneumoniae M expressing CTX-M15"}, "[16]": {"tested_on": "Escherichia coli", "assay": "Reduction of OmpF expression in Escherichia coli Wi expressing CTX-M2 at 4 times MIC concentration by RT-PCR analysis", "procedure,_shortened": "as §1"}, "[17]": {"tested_on": "Klebsiella pneumoniae", "assay": "Reduction of OmpK36 expression in wild type Klebsiella pneumoniae M at 4 times MIC concentration by SDS-PAGE analysis"}, "[18]": {"tested_on": "Escherichia coli", "assay": "Reduction of OmpC expression in Escherichia coli Wi expressing CTX-M3 at 4 times MIC concentration by RT-PCR analysis", "procedure,_shortened": "as §1"}, "[19]": {"tested_on": "Klebsiella pneumoniae", "assay": "Reduction of OmpK36 expression in wild type Klebsiella pneumoniae M at 4 times MIC concentration by RT-PCR analysis", "procedure,_shortened": "as §2"}, "[20]": {"tested_on": "Escherichia coli", "assay": "Reduction of OmpC expression in Escherichia coli Wi expressing CTX-M3 at 4 times MIC concentration by SDS-PAGE analysis"}, "[21]": {"tested_on": "Klebsiella pneumoniae", "assay": "Reduction of OmpK36 expression in Klebsiella pneumoniae M expressing CTX-M15 at 4 times MIC concentration by SDS-PAGE analysis"}, "[22]": {"tested_on": "Escherichia coli", "assay": "Reduction of OmpF expression in Escherichia coli Wi expressing CTX-M3 at 4 times MIC concentration by RT-PCR analysis", "procedure,_shortened": "as §1"}, "[23]": {"tested_on": "Escherichia coli", "assay": "Reduction of OmpC expression in Escherichia coli Wi expressing CTX-M15 at 4 times MIC concentration by RT-PCR analysis", "procedure,_shortened": "as §1"}, "[24]": {"tested_on": "Escherichia coli", "assay": "Antibacterial activity against Escherichia coli Wi expressing CTX-M2"}, "[25]": {"tested_on": "Klebsiella pneumoniae", "assay": "Reduction of OmpK36 expression in Klebsiella pneumoniae M expressing CTX-M2 at 4 times MIC concentration by RT-PCR analysis", "procedure,_shortened": "as §2"}, "[26]": {"tested_on": "Klebsiella pneumoniae", "assay": "Reduction of OmpK35 expression in Klebsiella pneumoniae M expressing CTX-M3 at 4 times MIC concentration by RT-PCR analysis", "procedure,_shortened": "as §2"}, "[27]": {"tested_on": "Klebsiella pneumoniae", "assay": "Reduction of OmpK36 expression in Klebsiella pneumoniae M expressing CTX-M15 at 4 times MIC concentration by RT-PCR analysis", "procedure,_shortened": "as §2"}, "[28]": {"tested_on": "Escherichia coli", "assay": "Reduction of OmpC expression in Escherichia coli Wi expressing CTX-M15 at 4 times MIC concentration by SDS-PAGE analysis"}, "[29]": {"tested_on": "Klebsiella pneumoniae", "assay": "Antibacterial activity against Klebsiella pneumoniae M expressing CTX-M9"}, "[30]": {"tested_on": "Escherichia coli", "assay": "Reduction of OmpC expression in Escherichia coli Wi expressing CTX-M9 at 4 times MIC concentration by SDS-PAGE analysis"}, "[31]": {"tested_on": "Klebsiella pneumoniae", "assay": "Antibacterial activity against Klebsiella pneumoniae M expressing CTX-M2"}, "[32]": {"tested_on": "Klebsiella pneumoniae", "assay": "Reduction of OmpK35 expression in Klebsiella pneumoniae M expressing CTX-M2 at 4 times MIC concentration by RT-PCR analysis", "procedure,_shortened": "as §2"}, "[33]": {"tested_on": "Escherichia coli", "assay": "Reduction of OmpF expression in Escherichia coli Wi expressing CTX-M15 at 4 times MIC concentration by RT-PCR analysis", "procedure,_shortened": "as §1"}, "[34]": {"tested_on": "Klebsiella pneumoniae", "assay": "Reduction of OmpK35 expression in Klebsiella pneumoniae M expressing CTX-M9 at 4 times MIC concentration by RT-PCR analysis", "procedure,_shortened": "as §2"}}, "note": "Active and inactive are the calls of the source. The calls are words filed in the database; no cut-off is given here."}
{"smiles": "C[C@@H](O)[C@H]1C(=O)N2C(C(=O)O)=C(S[C@@H]3CN[C@H](C(=O)Nc4cccc(C(=O)O)c4)C3)[C@H](C)[C@H]12", "values": [{"measurement": "Activity", "setting": "[1]", "result": "Active"}, {"measurement": "Activity", "setting": "[2]", "result": "inactive"}, {"measurement": "Activity", "setting": "[3]", "result": "Active"}, {"measurement": "Activity", "setting": "[4]", "result": "Active"}, {"measurement": "Activity", "setting": "[5]", "result": "inactive"}, {"measurement": "Activity", "setting": "[6]", "result": "Active"}, {"measurement": "Activity", "setting": "[7]", "result": "Active"}, {"measurement": "Activity", "setting": "[8]", "result": "Active"}, {"measurement": "Activity", "setting": "[9]", "result": "Active"}, {"measurement": "Activity", "setting": "[10]", "result": "Active"}, {"measurement": "Activity", "setting": "[11]", "result": "inactive"}, {"measurement": "Activity", "setting": "[12]", "result": "inactive"}, {"measurement": "Activity", "setting": "[13]", "result": "Active"}, {"measurement": "Activity", "setting": "[14]", "result": "Active"}, {"measurement": "Activity", "setting": "[15]", "result": "inactive"}, {"measurement": "Activity", "setting": "[16]", "result": "Active"}, {"measurement": "Activity", "setting": "[17]", "result": "Active"}, {"measurement": "Activity", "setting": "[18]", "result": "Active"}, {"measurement": "Activity", "setting": "[19]", "result": "Active"}, {"measurement": "Activity", "setting": "[20]", "result": "Active"}, {"measurement": "Activity", "setting": "[21]", "result": "Active"}, {"measurement": "Activity", "setting": "[22]", "result": "Active"}, {"measurement": "Activity", "setting": "[23]", "result": "Active"}, {"measurement": "Activity", "setting": "[24]", "result": "inactive"}, {"measurement": "Activity", "setting": "[25]", "result": "Active"}, {"measurement": "Activity", "setting": "[26]", "result": "Active"}, {"measurement": "Activity", "setting": "[27]", "result": "Active"}, {"measurement": "Activity", "setting": "[28]", "result": "Active"}, {"measurement": "Activity", "setting": "[29]", "result": "inactive"}, {"measurement": "Activity", "setting": "[30]", "result": "Active"}, {"measurement": "Activity", "setting": "[31]", "result": "inactive"}, {"measurement": "Activity", "setting": "[32]", "result": "Active"}, {"measurement": "Activity", "setting": "[33]", "result": "Active"}, {"measurement": "Activity", "setting": "[34]", "result": "Active"}]}
